Active and inactive are the calls of the source. The rule behind the calls is not given here.

Test [1] deals with Trichomonas vaginalis. Description: Cytotoxicity against Trichomonas vaginalis TV-VP60 at 50 uM after 24 hrs by trypan blue exclusion assay. The class given is functional.
Test [2] has as its system Trichomonas vaginalis. Description: Induction of striking morphological alteration in Trichomonas vaginalis TV-VP60 assessed as striate vacuolization close to nucleus at 250 uM after 24 hrs by transmission electron microscopic analysis. It is filed as functional, organism-based.
Test [3] has as its system Trichomonas vaginalis. Description: Induction of striking morphological alteration in Trichomonas vaginalis TV-VP60 assessed as elongated nucleus at 250 uM after 24 hrs by transmission electron microscopic analysis. It is filed as functional, organism-based.
In test [4] the test system is Trichomonas vaginalis. Description: Induction of striking morphological alteration in Trichomonas vaginalis TV-VP60 assessed as hydrogenosomes on autophagic vacuoles at 250 uM after 24 hrs by transmission electron microscopic analysis. It is filed as functional, organism-based.
For test [5], the system named is Trichomonas vaginalis. Description: Effect on alteration in size of trophozoites in Trichomonas vaginalis TV-VP60 at 250 uM after 6 to 24 hrs by flow cytometry. It is filed as functional, organism-based. An outline of the steps:
(§1)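 TV-VP60 trophozoites exposed to 250 µM for 6 h and 24 h. Cell size and granularity were read by flow cytometry, with granularity taken as the vacuolization rate.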
In general terms: Flow cytometry measures light scatter and fluorescence of single cells or particles in a stream.

Test [6] deals with Trichomonas vaginalis. Description: Induction of striking morphological alteration in Trichomonas vaginalis TV-VP60 assessed as change in intracellular localization of hydrogenosomes at 250 uM after 6 to 24 hrs by transmission electron microscopic analysis. The class given is functional, organism-based.
Test [7] deals with Trichomonas vaginalis. Description: Cell cycle arrest in Trichomonas vaginalis TV-VP60 assessed as accumulation at G1 phase at 250 uM after 6 hrs using Annexin V FITC and propidium iodide staining by flow cytometry relative to control. It is filed as functional. In a few lines: (§2)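 TV-VP60 trophozoites (fresh clinical isolate) exposed to 250 µM for 6 h or 24 h; cell-cycle distribution measured by flow cytometry and compared with untreated trophozoites.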

Test [8] deals with Trichomonas vaginalis. Description: Induction of striking morphological alteration in Trichomonas vaginalis TV-VP60 assessed as degenerated cytoplasm matrix at 250 uM after 24 hrs by transmission electron microscopic analysis. It is filed as functional, organism-based.
In test [9] the test system is Trichomonas vaginalis. Description: Induction of striking morphological alteration in Trichomonas vaginalis TV-VP60 assessed as loss of original shape of parasites with some fissures on the surface at 250 uM by scanning electron microscopic analysis. It is filed as functional, organism-based. Particulars: TDE = time-dependent effect. An outline of the steps: (§3)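 Surface morphology of TV-VP60 trophozoites exposed to 250 µM for 6 h and 24 h was examined by scanning electron microscopy.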

For test [10], the system named is Trichomonas vaginalis. Description: Growth inhibition of Trichomonas vaginalis TV-VP60 at 250 uM treated followed by washout measured after 12 hrs growth period. The class given is functional, organism-based. In a few lines: (§4)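 TV-VP60 trophozoites treated with 250 µM for 12 or 24 h, centrifuged, and the pellet reinoculated into fresh medium without alkaloid. Growth was then followed as a kinetic curve. Untreated trophozoites went through the same procedure for comparison.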

Test [11] deals with Trichomonas vaginalis. Description: Induction of striking morphological alteration in Trichomonas vaginalis TV-VP60 assessed as abnormal shape of nucleus at 250 uM after 24 hrs by transmission electron microscopic analysis. It is filed as functional, organism-based.
In test [12] the test system is Trichomonas vaginalis. Description: Cell cycle arrest in Trichomonas vaginalis TV-VP60 assessed as accumulation at S phase at 250 uM after 6 hrs using Annexin V FITC and propidium iodide staining by flow cytometry relative to control. The class given is functional. In a few lines: as §2
Test [13] relates to Trichomonas vaginalis. Description: Cell cycle arrest in Trichomonas vaginalis TV-VP60 assessed as accumulation at G2 phase at 250 uM after 6 hrs using Annexin V FITC and propidium iodide staining by flow cytometry relative to control. It is filed as functional. An outline of the steps:
as §2

In test [14] the test system is Trichomonas vaginalis. Description: Induction of phosphatidylserine exposure in Trichomonas vaginalis TV-VP60 at 250 uM after 6 to 24 hrs by Annexin V-FITC staining. The class given is functional, organism-based.
Test [15] relates to Trichomonas vaginalis. Description: Induction of apoptosis in Trichomonas vaginalis TV-VP60 assessed as formation of apoptotic bodies at 250 uM after 6 to 24 hrs by flow cytometry. It is filed as functional, organism-based.
In test [16] the test system is Trichomonas vaginalis. Description: Cell cycle arrest in Trichomonas vaginalis TV-VP60 assessed as accumulation at S phase at 250 uM after 24 hrs using Annexin V FITC and propidium iodide staining by flow cytometry relative to control. It is filed as functional. An outline of the steps: as §2
In test [17] the test system is Trichomonas vaginalis. Description: Induction of striking morphological alteration in Trichomonas vaginalis TV-VP60 assessed as pseudocysts at flagella internalization stage at 5 uM after 24 hrs by scanning electron microscopic analysis. It is filed as functional, organism-based.
In test [18] the test system is Trichomonas vaginalis. Description: Induction of striking morphological alteration in Trichomonas vaginalis TV-VP60 assessed as change in shape of hydrogenosomes at 250 uM after 6 to 24 hrs by transmission electron microscopic analysis. It is filed as functional, organism-based.
For test [19], the system named is Trichomonas vaginalis. Description: Induction of striking morphological alteration in Trichomonas vaginalis TV-VP60 assessed as loss of original shape of parasites with some fissures on the surface at 250 uM after 6 hrs by scanning electron microscopic analysis. It is filed as functional, organism-based. In a few lines:
as §3

The test system of test [20] is Trichomonas vaginalis. Description: Growth inhibition of Trichomonas vaginalis TV-VP60 at 250 uM treated followed by washout measured after 48 hrs growth period. The class given is functional, organism-based. In a few lines:
as §4

The test system of test [21] is Trichomonas vaginalis. Description: Induction of striking morphological alteration in Trichomonas vaginalis TV-VP60 assessed as large peripheral vacuoles between plasma membrane and cytoplasm at 250 uM after 24 hrs by transmission electron microscopic analysis. It is filed as functional, organism-based.
Test [22] has as its system Trichomonas vaginalis. Description: Induction of striking morphological alteration in Trichomonas vaginalis TV-VP60 assessed as effect on golgi apparatus at 250 uM after 6 hrs by transmission electron microscopic analysis. The class given is functional, organism-based.
The test system of test [23] is Trichomonas vaginalis. Description: Cell cycle arrest in Trichomonas vaginalis TV-VP60 assessed as accumulation at G2 phase at 250 uM after 24 hrs using Annexin V FITC and propidium iodide staining by flow cytometry relative to control. The class given is functional. An outline of the steps:
as §2

For test [24], the system named is Trichomonas vaginalis. Description: Induction of apoptosis in Trichomonas vaginalis TV-VP60 assessed as DNA fragmentation at 250 uM after 6 to 24 hrs by agarose gel electrophoresis. The class given is functional, organism-based. In a few lines:
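Genomic DNA from TV-VP60 trophozoites treated with 250 µM for 6 h and 24 h was analysed by electrophoresis alongside untreated parasites.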

In test [25] the test system is Trichomonas vaginalis. Description: Induction of striking morphological alteration in Trichomonas vaginalis TV-VP60 assessed as formation of multinucleated cells at 250 uM after 24 hrs by transmission electron microscopic analysis. The class given is functional, organism-based.
The subject of test [26] is Trichomonas vaginalis. Description: Induction of striking morphological alteration in Trichomonas vaginalis TV-VP60 assessed as change in size of hydrogenosomes at 250 uM after 6 to 24 hrs by transmission electron microscopic analysis. It is filed as functional, organism-based.
Test [27] has as its system Trichomonas vaginalis. Description: Cell cycle arrest in Trichomonas vaginalis TV-VP60 assessed as accumulation at G1 phase at 250 uM after 24 hrs using Annexin V FITC and propidium iodide staining by flow cytometry relative to control. It is filed as functional. In a few lines: as §2
For test [28], the system named is Trichomonas vaginalis. Description: Cytotoxicity against Trichomonas vaginalis TV-VP60 at 2.5 uM to 1 mM after 24 hrs by trypan blue exclusion assay. It is filed as functional, organism-based. An outline of the steps: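 Dose-response run on 5.0 × 10^5 TV-VP60 trophozoites/mL (fresh clinical isolate), concentrations 2.5 to 1000 µM, 24 h exposure, viable trophozoites counted. Vehicle control included; metronidazole 50 µM used as positive control.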

For test [29], the system named is Trichomonas vaginalis. Description: Growth inhibition of Trichomonas vaginalis TV-VP60 at 250 uM using initial inoculum of 1.0 x 10^5 trophozoites/mL. It is filed as functional, organism-based. An outline of the steps: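 Kinetic growth curve of TV-VP60 trophozoites with 250 µM present, starting from initial inocula of 1.0 × 10^5 or 5.0 × 10^4 trophozoites/mL. Untreated parasites served as control.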

The test system of test [30] is Trichomonas vaginalis. Description: Induction of striking morphological alteration in Trichomonas vaginalis TV-VP60 assessed as loss of original shape of parasites with some fissures on the surface at 250 uM after 24 hrs by scanning electron microscopic analysis. It is filed as functional, organism-based. An outline of the steps:
as §3

Test [31] has as its system Trichomonas vaginalis. Description: Growth inhibition of Trichomonas vaginalis TV-VP60 at 250 uM using initial inoculum of 5 x 10^5 trophozoites/mL. The class given is functional, organism-based.
The subject of test [32] is Trichomonas vaginalis. Description: Induction of striking morphological alteration in Trichomonas vaginalis TV-VP60 assessed as effect on endoplasmic reticulum at 250 uM after 6 hrs by transmission electron microscopic analysis. It is filed as functional, organism-based.
Test [33] relates to Trichomonas vaginalis. Description: Induction of vacuolization formation in Trichomonas vaginalis TV-VP60 at 250 uM after 6 to 24 hrs by flow cytometry. It is filed as functional, organism-based. In a few lines:
as §1

As for `Cc1ncc([N+](=O)[O-])n1CCO` [METRONIDAZOLE], the Activity in test [1] is recorded as 100%.
As to `COc1c2c(cc3c1C(=O)O[C@H]1[C@@H]3[C@H]3C(=C[C@@H]1O)CCN3C)OCO2` [CANDIMINE], the outcome in test [2], in test [3], in test [4], in test [6], in [11] and in test [17] was Active. Moreover, the result in test [18], in test [19], in test [21], in test [26], in [28] and in [30] was Active. Further, in test [33], the outcome was Active. The result in [5], in test [8], in test [14], in test [15], in [22] and in [24] was inactive. Moreover, the outcome in [25] and in test [32] was inactive. Moreover, the Activity in [7] was 34.39%; in [9], “tde”; in test [12] it was 19.89%; in [13], 44.2%; in test [16], 19.49%; in [23] it was 58.97%. Further, the Activity in test [27] is on record as 22.66%. In addition, the “growth inhibition (GI)” value in test [10] and in test [20] was “inactive” in each case. The “growth inhibition (GI)” value in test [29] and in [31] was “Active” each time.

Source of the values: ChEMBL document CHEMBL1649373, “Candimine-induced cell death of the amitochondriate parasite Trichomonas vaginalis” (2010).
